IC50 data for 20 compounds are collected here from ChEMBL document CHEMBL1142371, “Synthesis and biological evaluation of imidazol-2-one derivatives as potential antitumor agents” (Bioorg Med Chem, 2008).

Holding throughout (assay type): functional, cell-based
Experiment [1] is described as follows: Cytotoxicity against multidrug-resistant human K562R cells after 48 hrs by MTT assay. Conditions: K-562R. An outline of the steps:
(§1)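 MTT read-out after 48 h drug exposure; MTT then added for a further 4 h at 37 °C, formazan dissolved in DMSO, absorbance at 570 nm. Triplicate wells in three independent experiments; IC50 = concentration giving 50% inhibition of cell viability, values are means of three experiments.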

Experiment [2] concerns HL-60. The experiment can be described thus: Cytotoxicity against human HL60 cells after 48 hrs by MTT assay. Particulars: HL-60, 48 h. The method, boiled down: as §1
In general terms: Tetrazolium assays rely on reduction of a dye to a coloured formazan, in cell work by metabolically active cells.

Experiment [3] relates to K562. As to the kind of experiment: Cytotoxicity against human K562 cells after 48 hrs by MTT assay. Conditions: K562, 48 h. An outline of the steps:
as §1

Experiment [4] can be described thus: Cytotoxicity against human ECA109 cells after 48 hrs by MTT assay. Conditions: ECa-109, 48 h. The method, boiled down:
as §1

Experiment [5] concerns A549. As to the kind of experiment: Cytotoxicity against human A549 cells after 48 hrs by MTT assay. Conditions: A549, 48 h. An outline of the steps:
as §1

Experiment [6] concerns PC-3. As to the kind of experiment: Cytotoxicity against human PC3 cells after 48 hrs by MTT assay. Conditions: PC-3, 48 h. An outline of the steps: as §1
Experiment [7] concerns Bel-7402. As to the kind of experiment: Cytotoxicity against human BEL-7402 cells after 48 hrs by MTT assay. Conditions: Bel-7402, 48 h. An outline of the steps: as §1
Experiment [8] concerns MCF7. The experiment can be described thus: Cytotoxicity against human MCF7 cells after 48 hrs by MTT assay. Conditions: MCF7, 48 h. An outline of the steps:
as §1

The pIC50 is −log10 of the IC50, conventionally taken in molar units. Higher therefore signals a low IC50.

pIC50: −log10 of the molar value.

Consider `COc1ccc(-c2cn(C(=O)Nc3cc(OC)c(OC)c(OC)c3)c(=O)n2-c2cc(OC)c(OC)c(OC)c2)cc1[N+](=O)[O-]`, for which the pIC50 was < 4.30 in experiment [1]; 4.71 in experiment [2]; 5.14 in experiment [3]; < 4.30 in experiment [4]; < 4.30 in experiment [5]; < 4.30 in experiment [6].
For the compound `COc1ccc(-c2cn(C(C)=O)c(=O)n2-c2cc(OC)c(OC)c(OC)c2)cc1[N+](=O)[O-]`, the negative logarithm of the IC50 (pIC50) in experiment [7] is 4.45; in experiment [1], < 4.30; in experiment [2] it was 5.25; in experiment [8], < 4.30; in experiment [3] it was < 4.30; in experiment [4], 4.51. Besides, the figures for the pIC50 in experiment [5] and in experiment [6] were 4.39 and 4.52, respectively.
For the compound `COc1cc(NC(=O)n2cc(-c3ccc(O)cc3)n(-c3cc(OC)c(OC)c(OC)c3)c2=O)cc(OC)c1OC`, the pIC50 in experiment [7] is < 4.30; in experiment [1] it was < 4.30; in experiment [2] it was 5.20; in experiment [8] it was < 4.30; in experiment [3], 4.98; in experiment [4], < 4.30. Further, the pIC50 is 5.60 in experiment [5] and 5.52 in experiment [6].
As for `COc1cc(-n2c(-c3ccccc3)cn(C(C)=O)c2=O)cc(OC)c1OC`, the pIC50 in experiment [7] was < 4.30; in experiment [1], 5.02; in experiment [2] it was 5.25; in experiment [8], < 4.30; in experiment [3] it was < 4.30; in experiment [4] it was < 4.30. The pIC50 in experiment [5] and in experiment [6] was < 4.30 throughout.
For the compound `COc1ccc(-c2cn(C(=O)Nc3cc(OC)c(OC)c(OC)c3)c(=O)n2-c2cc(OC)c(OC)c(OC)c2)cc1N`, the pIC50 in experiment [7] was 5.00; in experiment [1], 5.03; in experiment [2], 5.51; in experiment [8], < 4.30; in experiment [3], 5.24; in experiment [4] it was < 4.30. Also, the negative-log IC50 (pIC50) was 4.95 in experiment [5] and 5.00 in experiment [6].
As for `COc1ccc(-c2cn(C(=O)Nc3cc(OC)c(OC)c(OC)c3)c(=O)n2-c2cc(OC)c(OC)c(OC)c2)cc1OC`, the pIC50 in experiment [7] is < 4.30; in experiment [1], < 4.30; in experiment [2], 5.19; in experiment [8] it was < 4.30; in experiment [3] it was < 4.30; in experiment [4] it was < 4.30. Besides, the pIC50 in experiment [5] and in experiment [6] was < 4.30 in each case.
In the case of `COc1cc(-n2c(-c3ccc(F)cc3F)cn(C(C)=O)c2=O)cc(OC)c1OC`, the pIC50 was 4.44 in experiment [7]; < 4.30 in experiment [1]; 5.12 in experiment [2]; 4.31 in experiment [8]; < 4.30 in experiment [3]; < 4.30 in experiment [4]. Moreover, the pIC50 in experiment [5] was 4.62; in experiment [6], 4.46.
As for `COc1ccc(-c2cn(C(=O)Nc3cc(OC)c(OC)c(OC)c3)c(=O)n2-c2cc(OC)c(OC)c(OC)c2)cc1`, the negative logarithm of the IC50 (pIC50) was < 4.30 in experiment [7]; 5.46 in experiment [1]; 5.27 in experiment [2]; < 4.30 in experiment [8]; 5.42 in experiment [3]; < 4.30 in experiment [4]. The pIC50 in experiment [5] was < 4.30; in experiment [6], 4.30.
Turning to `COc1cc(-n2c(-c3ccc([N+](=O)[O-])cc3)cn(C(C)=O)c2=O)cc(OC)c1OC`, the pIC50 in experiment [7] was < 4.30; in experiment [1], 4.30; in experiment [2], 5.14; in experiment [8], < 4.30; in experiment [3] it was 4.58; in experiment [4] it was < 4.30. Also, the values for the pIC50 in experiment [5] and in experiment [6] were 4.30 and 4.48, respectively.
Regarding `COc1ccc(-c2c[nH]c(=O)n2-c2cc(OC)c(OC)c(OC)c2)cc1[N+](=O)[O-]`, the pIC50 in experiment [1] is < 4.30; in experiment [2], 4.84; in experiment [4], < 4.30; in experiment [5], < 4.30; in experiment [6] it was < 4.30.
Regarding `COc1cc(-n2c(-c3ccc(Cl)cc3)cn(C(C)=O)c2=O)cc(OC)c1OC`, the pIC50 in experiment [2] is 5.31; in experiment [3], < 4.30; in experiment [4], < 4.30; in experiment [5], < 4.30.
On to `COc1ccc(-c2c[nH]c(=O)n2-c2cc(OC)c(OC)c(OC)c2)cc1N`, for which the pIC50 in experiment [7] is < 4.30; in experiment [1], < 4.30; in experiment [2] it was 4.99; in experiment [8], < 4.30; in experiment [3] it was 4.31; in experiment [4], < 4.30. Further, the figures for the pIC50 in experiment [5] and in experiment [6] were < 4.30 and 4.30, respectively.
For `COc1ccc(-c2cn(C(C)=O)c(=O)n2-c2cc(OC)c(OC)c(OC)c2)cc1OC`, the pIC50 is < 4.30 in experiment [7]; < 4.30 in experiment [1]; 4.91 in experiment [2]; < 4.30 in experiment [8]; 4.36 in experiment [3]; < 4.30 in experiment [4]. The pIC50 in experiment [5] and in experiment [6] was < 4.30 in each case.
As for `CC(=O)O[C@@]12CO[C@@H]1C[C@H](O)[C@@]1(C)C(=O)[C@H](O)C3=C(C)[C@@H](OC(=O)[C@H](O)[C@@H](NC(=O)OC(C)(C)C)c4ccccc4)C[C@@](O)([C@@H](OC(=O)c4ccccc4)[C@H]21)C3(C)C` [DOCETAXEL], the pIC50 was 5.40 in experiment [8], 5.07 in experiment [3], 5.77 in experiment [5] and 4.26 in experiment [6].
Turning to `COc1ccc(-c2c[nH]c(=O)n2-c2cc(OC)c(OC)c(OC)c2)cc1`, the pIC50 was < 4.30 in experiment [1]; 4.70 in experiment [2]; < 4.30 in experiment [4]; < 4.30 in experiment [5]; < 4.30 in experiment [6].
As to `COc1cc(-n2c(-c3ccc(O)cc3)c[nH]c2=O)cc(OC)c1OC`, the pIC50 is < 4.30 in experiment [7]; < 4.30 in experiment [1]; 4.70 in experiment [2]; < 4.30 in experiment [8]; < 4.30 in experiment [3]; < 4.30 in experiment [4]. Further, the pIC50 in experiment [5] was < 4.30; in experiment [6], 4.52.
On to `COc1ccc(-c2cn(C(C)=O)c(=O)n2-c2cc(OC)c(OC)c(OC)c2)cc1N`, for which the pIC50 is 6.22 in experiment [7]; 4.31 in experiment [1]; 6.40 in experiment [2]; 4.36 in experiment [8]; 6.30 in experiment [3]; < 4.30 in experiment [4]. Also, the pIC50 was 5.96 in experiment [5] and 4.67 in experiment [6].
As for `COc1ccc(-c2c[nH]c(=O)n2-c2cc(OC)c(OC)c(OC)c2)cc1OC`, the negative-log IC50 (pIC50) is < 4.30 in experiment [1]; 4.41 in experiment [2]; < 4.30 in experiment [4]; < 4.30 in experiment [5]; < 4.30 in experiment [6].
For the compound `COc1ccc(-c2cn(C(=O)Nc3cc(OC)c(OC)c(OC)c3)c(=O)n2-c2cc(OC)c(OC)c(OC)c2)cc1O`, the pIC50 in experiment [1] was < 4.30; in experiment [2], 4.81; in experiment [3] it was < 4.30; in experiment [4], < 4.30; in experiment [5], < 4.30; in experiment [6], < 4.30.
With `COc1ccc(-c2cn(C(C)=O)c(=O)n2-c2cc(OC)c(OC)c(OC)c2)cc1`, the pIC50 was 5.02 in experiment [7]; 5.02 in experiment [1]; 5.26 in experiment [2]; < 4.30 in experiment [8]; 6.70 in experiment [3]; < 4.30 in experiment [4]. Moreover, the pIC50 in experiment [5] was 4.75; in experiment [6] it was 4.71.
